Laboratory results from ChEMBL document CHEMBL4699421 (RSC Med Chem, 2020).
Where a SMILES comes first, the peptide text is derived from it. [ ]: non-standard residue; d: D form. The star is where a group is joined. Cbz = O=C(OCc1ccccc1)*; Ac3c = NC1(C(=O)O)CC1

Columns and labels:
[1] = Selectivity index, ratio of CC50 for human U2OS cells assessed as reduction in cell viability incubated for 72 hrs by MTT assay to EC50 for Trypanosoma cruzi […]; assay type: toxicity, cell-based; settings: read-out: Ratio CC50/EC50
[2] = Cytotoxicity against human U2OS cells assessed as reduction in cell viability incubated for 72 hrs by MTT assay; assay type: cell-based
In short: (§1)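 Cells seeded at 5 × 10^4 cells per mL and grown 48 h (LLC-MK2 in RPMI; U2OS in high glucose DMEM). MTT 2.0 mg/mL added for 4 h, formazan dissolved in DMSO, read at 570 nm. CC50 from percent reduction versus untreated control.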

Cruzipain = Cruzipain (Trypanosoma cruzi, UniProt P25779); assay: Covalent inhibition of Trypanosoma cruzi cruzipain using Z-Phe-Arg-7-amidomethylcoumarin as substrate measured after 5 mins by fluorometric analysis
In short: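 Recombinant cruzain catalytic domain (no C-terminal extension), 0.15 nM, activated 20 min in 100 mM acetate pH 5.5, 300 mM NaCl, 5 mM DTT, then 2 min with inhibitor. Assay buffer adds 5% DMSO and 0.01% Triton X-100. Z-FR-AMC hydrolysis read at 355/460 nm, 37 °C, over 5 min. Wells checked for precipitation and background fluorescence.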

Trypanosoma cruzi [3] = assay: Trypanocidal activity against Trypanosoma cruzi Y intracellular amastigote form infected in human U2OS cells
[4] = Glutathione reactivity in pH 7.4 phosphate buffer assessed as decay constant; assay type: physicochemical
In short: (§2)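 HPLC reactivity at 37 °C in 0.05 M phosphate pH 7.4 with 1.0 mM EDTA and 5% acetonitrile, thiol glutathione or cysteine. Inhibitor solution 2.5 mM (stock). Aliquots injected over time on a 5–100% acetonitrile/water gradient with PDA detection 210–400 nm. Half-life and K from a one-phase decay fit, pseudo-first-order. Thiol-free control run for stability. Halved-concentration runs also reported.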

[5] = L-Cysteine reactivity in pH 7.4 phosphate buffer assessed as half life at 2.5 mM by HPLC analysis; assay type: physicochemical; settings: phosphate buffer with L-cysteine; in short: as §2
[6] = Glutathione reactivity in pH 7.4 phosphate buffer assessed as half life at 2.5 mM by HPLC analysis; assay type: physicochemical; settings: phosphate buffer with glutathione; in short: as §2
Trypanosoma cruzi [7] = assay: Trypanocidal activity against Trypanosoma cruzi Tulahuen LacZ intracellular amastigote form infected in monkey LLC-MK2 cells incubated for 72 hrs by chlorophenol red beta-D-galactopyranoside substrate based spectrophotometric assay; assay type: functional, organism-based; settings: LLC-MK2, 72 h
In short: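 LLC-MK2 at 5 × 10^4 cells per mL infected with Tulahuen LacZ trypomastigotes at 5 × 10^5 per mL, 24 h at 37 °C, 5% CO2. Extracellular parasites washed off. Compounds 1.95–250 µM (DMSO) added for 72 h. […] Benznidazole as positive control, DMSO as negative.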

[8] = Cytotoxicity against monkey LLC-MK2 cells assessed as reduction in cell viability incubated for 72 hrs by MTT assay; assay type: cell-based, Macaca mulatta; settings: rhesus monkey; in short: as §1
Trypanosoma cruzi [9] = assay: Trypanocidal activity against Trypanosoma cruzi […] relative to benznidazole; assay type: functional
[10] = L-Cysteine reactivity in pH 7.4 phosphate buffer assessed as decay constant; assay type: physicochemical; in short: as §2
[11] = Selectivity index, ratio of CC50 for monkey LLC-MK2 cells assessed as reduction in cell viability incubated for 72 hrs by MTT assay to EC50 for Trypanosoma cruzi Tulahuen LacZ intracellular amastigote form infected in monkey LLC-MK2 cells incubated for 72 hrs by chlorophenol red beta-D-galactopyranoside substrate based spectrophotometric assay; assay type: toxicity; settings: read-out: Ratio CC50/EC50
[12] = Glutathione reactivity in pH 7.4 phosphate buffer assessed decay constant at 1.25 mM; assay type: physicochemical; settings: pH 7.4, 1250 µM; in short: as §2
[13] = L-Cysteine reactivity in pH 7.4 phosphate buffer assessed as decay constant at 1.25 mM; assay type: physicochemical; settings: pH 7.4, 1250 µM; in short: as §2

Sequence of Cruzipain (P25779 whole entry, the tested form may be a part): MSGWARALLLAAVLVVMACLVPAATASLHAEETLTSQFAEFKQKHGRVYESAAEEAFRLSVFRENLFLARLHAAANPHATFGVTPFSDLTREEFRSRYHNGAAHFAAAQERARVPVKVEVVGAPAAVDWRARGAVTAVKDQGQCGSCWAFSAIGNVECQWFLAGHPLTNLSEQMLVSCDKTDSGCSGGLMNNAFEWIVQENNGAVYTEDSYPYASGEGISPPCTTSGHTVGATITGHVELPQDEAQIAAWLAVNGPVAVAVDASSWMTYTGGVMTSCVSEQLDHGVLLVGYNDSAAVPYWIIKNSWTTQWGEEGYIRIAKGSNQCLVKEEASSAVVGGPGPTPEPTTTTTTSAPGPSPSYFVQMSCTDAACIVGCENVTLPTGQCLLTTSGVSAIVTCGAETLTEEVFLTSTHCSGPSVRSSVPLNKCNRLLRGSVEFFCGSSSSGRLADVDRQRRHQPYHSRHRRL

Row | Structure (SMILES) | selectivity ratio at 72 h [1] | CC50 at 72 h [2] | EC50 (Trypanosoma cruzi [3]) | EC50 (Trypanosoma cruzi [7]) | CC50 at 72 h [8] | also measured
1 | O=C(N[C@@H](Cc1ccccc1)C(=O)Nc1cnoc1)c1ccccc1 | > 16.6 | > 100 µM | 6 µM | – | – | Ki (Cruzipain): 20 µM
2 | O=CC1(NC(=O)[C@H](Cc2ccccc2)NC(=O)OCc2ccccc2)CC1 (Cbz-Phe-[Ac3c]-aldehyde) | 58.4 | 3 µM | 0.1 µM | > 100 µM | > 100 µM | K [4]: 1.73 10^-2/min; half-life at 2500 µM [5]: 22.2 min; half-life at 2500 µM [6]: 40 min; fold change (FC) (Trypanosoma cruzi [9]): 10; K [10]: 3.12 10^-2/min
3 | CCN(CC)C(=O)/C=C/C1(NC(=O)[C@H](Cc2ccccc2)NC(=O)OCc2ccccc2)CC1 | – | – | – | > 100 µM | > 100 µM | –
4 | N#CC1(NC(=O)[C@H](Cc2ccccc2)NC(=O)OCc2ccccc2)CC1 | 4.4 | 6 µM | 1 µM | > 100 µM | > 100 µM | –
5 | O=C(N[C@@H](Cc1ccccc1)C(=O)Nc1cnoc1)OCc1ccccc1 | > 19.6 | > 100 µM | 5.1 µM | 25.8 µM | > 100 µM | selectivity ratio at 72 h [11]: > 3.9
6 | O=C(N[C@@H](Cc1c[nH]c2ccccc12)C(=O)Nc1cnoc1)c1ccccc1 | > 8.2 | > 100 µM | 22.4 µM | – | – | Ki (Cruzipain): 10 µM
7 | O=C(N[C@@H](Cc1ccccc1)C(=O)NC/C=N/O)OCc1ccccc1 | – | > 100 µM | > 100 µM | – | – | Ki (Cruzipain): 10 µM
8 | CNC(=O)/C=C/C1(NC(=O)[C@H](Cc2ccccc2)NC(=O)OCc2ccccc2)CC1 | > 8.2 | > 100 µM | 12.1 µM | – | – | –
9 | CN(C#N)N(C)C(=O)[C@H](Cc1ccccc1)NC(=O)OCc1ccccc1 | 3.2 | 10.2 µM | 3.2 µM | 21.7 µM | 42 µM | selectivity ratio at 72 h [11]: 1.9
10 | CCOC(=O)/C=C/C1(NC(=O)[C@H](Cc2ccccc2)NC(=O)OCc2ccccc2)CC1 | – | – | – | 79.6 µM | > 100 µM | selectivity ratio at 72 h [11]: > 1.2
11 | CON(C)C(=O)CNC(=O)[C@H](Cc1ccccc1)NC(=O)OCc1ccccc1 | – | – | – | > 100 µM | > 100 µM | Ki (Cruzipain): 100 µM
12 | CC(C)C[C@H](NC(=O)c1cc(C(C)(C)C)nn1C)C(=O)N(C)N(C)C#N | – | – | 8.4 µM | 8.4 µM | – | K [12]: 1.01 10^-2/min; K [13]: 3.15 10^-2/min
13 | COC(=O)C1=C(C#N)NC(C)=C(C(=O)OC(C)C)C1c1cccc([N+](=O)[O-])c1 (configuration not stated) [NILVADIPINE] | – | – | – | – | – | half-life at 2500 µM [6]: > 5000 min; K [10]: 1.41 10^-2/min
14 | N#CCNC(=O)[C@H](Cc1ccccc1)NC(=O)OCc1ccccc1 | > 27.8 | > 100 µM | 3.6 µM | > 100 µM | > 100 µM | selectivity ratio at 72 h [11]: 1.1
15 | Cc1coc(NC(=O)[C@H](Cc2ccccc2)NC(=O)OCc2ccccc2)n1 | – | – | – | > 100 µM | > 100 µM | –
16 | N#CCNC(=O)[C@H](Cc1ccccc1)NC(=O)c1ccccc1 | – | – | – | > 100 µM | – | K [10]: 9.33 10^-2/min
17 | N#CC1(NC(=O)[C@H](Cc2ccccc2)NC(=O)c2ccccc2)CC1 | – | – | – | > 100 µM | – | K [10]: 0.436 10^-2/min
